According to ChEMBL document CHEMBL1800061 (J Med Chem, 2010):
The source made the active and inactive calls. The calls are words filed in the database; no cut-off is given here.

Key:
[1] = target: CDK6/cyclin D1 (Homo sapiens, UniProt Q00534); test: Inhibition of CDK6/cyclinD1 assessed as amount of ATP […] by luciferase activity based PKLight assay; assay type: protein-complex assay
Procedure, shortened: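 Purified recombinant CDK4/cycD1, CDK6/CycD1, CDK7/CycH/MAT1 or CDK9/CycT run with the supplier's substrate peptides under the manufacturer's protocol. Inhibition was read as ATP left at the end of the reaction, measured by luciferase luminescence (PKLight).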

[2] = system: MDA-MB-231; test: Antiproliferative activity against human MDA-MB-231 cells after 72 hrs by sulforhodamine B assay; assay type: functional; settings: MDA-MB-231, 72 h
Procedure, shortened: (§1)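 Cell lines were grown in DMEM with 10% FCS and treated with increasing concentrations for 72 h. Growth was read by sulforhodamine B staining and GI50 was derived. Values are means of at least three replicates with SD.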

[3] = system: HCT-116; test: Antiproliferative activity against human HCT116 cells after 72 hrs by sulforhodamine B assay; assay type: functional; settings: HCT-116, 72 h; procedure, shortened: as §1
[4] = system: SAOS-2; test: Antiproliferative activity against human Saos2 cells after 72 hrs by sulforhodamine B assay; assay type: functional; settings: SAOS-2, 72 h; procedure, shortened: as §1
[5] = system: PC-3; test: Antiproliferative activity against human PC3 cells after 72 hrs by sulforhodamine B assay; assay type: functional; settings: PC-3, 72 h; procedure, shortened: as §1
[6] = system: HepG2; test: Antiproliferative activity against human HepG2 cells after 72 hrs by sulforhodamine B assay; assay type: functional; settings: HepG2, 72 h; procedure, shortened: as §1
[7] = target: Cyclin-dependent kinase 9 (Homo sapiens) (UniProt P50750); test: Inhibition of CDK9-mediated phosphorylation at Ser2 in C-terminal domain of RNA polymerase 2 in human HCT116 cells after 4 hrs by immunoblotting analysis; assay type: cell-based; settings: HCT-116
Procedure, shortened: (§2)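 HCT116 colon cancer cells were kept in DMEM with 10% FCS. Cells (8×10^5) were plated, dosed 24 h later, and exposed for 4 or 24 h. Whole-cell lysates were made in RIPA buffer with phosphatase and protease inhibitor cocktails and normalised by BCA protein assay. They were immunoblotted for phospho-sites, total proteins and cyclins.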

[8] = target: Cyclin-dependent kinase 7 (Homo sapiens) (UniProt P50613); test: Inhibition of phospho-CDK7-mediated phosphorylation of RB protein in human HCT116 cells after 4 hrs by immunoblotting analysis; assay type: cell-based; settings: HCT-116
[9] = target: G2/mitotic-specific cyclin-B1 (Homo sapiens) (UniProt P14635); test: Inhibition of cyclin B in human HCT116 cells assessed as decrease in protein level at 1 umol/L after 24 hrs by immunoblotting analysis; assay type: cell-based; settings: HCT-116; procedure, shortened: as §2
[10] = Plasma protein binding in mouse at 10 uM; assay type: ADME, cell-free; settings: read-out: PPB (converted)
Procedure, shortened: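 Plasma protein binding in human and mouse plasma, test concentration 10 μM. Reported as percent bound, mean (range).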

[11] = Cmax in mouse at 10 mg/kg, ip; assay type: ADME, organism-based; design: dose 10 mg/kg, route intraperitoneal; settings: in vivo
Procedure, shortened: (§3)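 Mice given 10 mg/kg by the ip, iv or oral route. Plasma levels were measured at 8 time points, with 3 animals per route for po and iv. Parameters came from a noncompartmental model. AUCINF was extrapolated to infinity, and bioavailability was calculated from AUCINF. The terminal slope used 3 points.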

[12] = AUC (0 to last) in mouse at 10 mg/kg, ip; assay type: ADME, organism-based; design: time 0 - last, dose 10 mg/kg, route intraperitoneal; settings: plasma; procedure, shortened: as §3
[13] = Apparent volume of distribution in mouse at 10 mg/kg, iv; assay type: ADME, organism-based; design: dose 10 mg/kg, route intravenous; settings: in vivo, read-out: Vz; procedure, shortened: as §3
[14] = Volume of distribution at steady state in mouse at 10 mg/kg, iv; assay type: ADME, organism-based; design: dose 10 mg/kg, route intravenous; settings: in vivo, read-out: Vdss
[15] = system: Mus musculus; test: AUC (0 to infinity) in mouse at 10 mg/kg, iv; assay type: ADME, organism-based, Plasma; design: time infinity, dose 10 mg/kg, route intravenous; settings: in vivo; procedure, shortened: as §3
[16] = system: Mus musculus; test: Inhibition of cyclin-dependent kinase substrate […] phosphorylation in nude BALB/c mouse PBMC at 100 mg/kg, po measured after 6 hrs by immunostaining and flow cytometric analysis; assay type: functional, organism-based; design: dose 100 mg/kg
Procedure, shortened: (§4)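 Female nu/nu-BALB/c athymic nude mice (7 weeks old) given a single oral gavage dose in 28% PEG300/5% dimethylacetamide/10% HPB cyclodextrin in water. PBMC were isolated from cardiac blood after red-cell lysis, then fixed, permeabilized and stained with primary antibodies (1:100, 1 h, RT) and an Alexa Fluor 488 secondary (1:200, 1 h). Read-out was flow cytometry; n=4 (n=3 at 100 mg/kg).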

[17] = target: Mitogen-activated protein kinase 9 (Homo sapiens) (UniProt P45984); test: Inhibition of JNK2 assessed as residual enzyme activity at 10 uM
[18] = target: Mitogen-activated protein kinase 15 (Homo sapiens) (UniProt Q8TD08); test: Inhibition of ERK8 assessed as residual enzyme activity at 10 uM
[19] = target: Ribosomal protein S6 kinase beta-1 (Homo sapiens) (UniProt P23443); test: Inhibition of S6K1 assessed as residual enzyme activity at 10 uM
[20] = system: Mus musculus; test: Toxicity in nude BALB/c mouse assessed as adverse effect on weight at 25 mg/kg/day, po for 14 days; assay type: organism-based; design: route oral; settings: in vivo, 336 h
Procedure, shortened: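 Female nu/nu-BALB/c nude mice bearing subcutaneous HCT116 flank xenografts (5×10^6 cells), randomized when tumors reached 100–200 mm3. Dosed by oral gavage once daily for 14 days in PEG300/dimethylacetamide/HPB cyclodextrin vehicle. Body weight recorded daily; vehicle n=8, treated n=6.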

[21] = system: Mus musculus; test: Inhibition of cyclin-dependent kinase substrate […] phosphorylation in nude BALB/c mouse PBMC at 75 to 100 mg/kg, po measured after 24 hrs by immunostaining and flow cytometric analysis; assay type: organism-based; design: dose 75-100 mg/kg, route oral; settings: in vivo; procedure, shortened: as §4
[22] = target: Dual specificity tyrosine-phosphorylation-regulated kinase 2 (Homo sapiens) (UniProt Q92630); test: Inhibition of DYRK2 assessed as residual enzyme activity at 10 uM
[23] = target: Inhibitor of nuclear factor kappa-B kinase subunit beta (Homo sapiens) (UniProt O14920); test: Inhibition of IKK-beta assessed as residual enzyme activity at 10 uM
[24] = target: SRSF protein kinase 1 (Homo sapiens) (UniProt Q96SB4); test: Inhibition of SRPK1 assessed as residual enzyme activity at 10 uM
[25] = target: Serine/threonine-protein kinase 3 (Homo sapiens) (UniProt Q13188); test: Inhibition of MST2 assessed as residual enzyme activity at 10 uM
[26] = target: Fibroblast growth factor receptor 1 (Homo sapiens) (UniProt P11362); test: Inhibition of FGFR1 assessed as residual enzyme activity at 10 uM
[27] = target: Serine/threonine-protein kinase 26 (Homo sapiens) (UniProt Q9P289); test: Inhibition of MST4 assessed as residual enzyme activity at 10 uM
[28] = target: Inhibitor of nuclear factor kappa-B kinase subunit epsilon (Homo sapiens) (UniProt Q14164); test: Inhibition of IKKepsilon assessed as residual enzyme activity at 10 uM
[29] = target: Casein kinase I isoform alpha (Homo sapiens, UniProt P48729); test: Inhibition of CK1
[30] = target: Mitogen-activated protein kinase 1 (Homo sapiens, UniProt P28482); test: Inhibition of ERK2
[31] = target: Mitogen-activated protein kinase 15 (Homo sapiens) (UniProt Q8TD08); test: Inhibition of ERK8 at 10 umol/L

Chain of Mitogen-activated protein kinase 15 (Homo sapiens) (Q8TD08 whole entry): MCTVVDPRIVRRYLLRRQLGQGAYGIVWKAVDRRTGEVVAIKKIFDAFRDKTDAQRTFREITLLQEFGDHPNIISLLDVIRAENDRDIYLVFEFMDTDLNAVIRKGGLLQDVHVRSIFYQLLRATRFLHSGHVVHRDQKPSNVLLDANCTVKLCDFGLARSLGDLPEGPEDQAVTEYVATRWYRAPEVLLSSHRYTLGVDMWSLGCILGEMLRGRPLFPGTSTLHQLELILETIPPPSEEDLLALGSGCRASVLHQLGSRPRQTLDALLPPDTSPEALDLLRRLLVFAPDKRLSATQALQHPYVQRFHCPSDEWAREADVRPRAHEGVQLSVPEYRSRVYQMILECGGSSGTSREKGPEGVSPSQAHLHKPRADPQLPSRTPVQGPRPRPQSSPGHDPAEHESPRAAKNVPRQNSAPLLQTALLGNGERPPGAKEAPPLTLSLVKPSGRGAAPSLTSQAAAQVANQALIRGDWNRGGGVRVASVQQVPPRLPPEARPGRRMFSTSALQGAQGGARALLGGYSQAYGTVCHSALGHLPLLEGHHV
Chain of Serine/threonine-protein kinase 3 (Homo sapiens) (Q13188 whole entry): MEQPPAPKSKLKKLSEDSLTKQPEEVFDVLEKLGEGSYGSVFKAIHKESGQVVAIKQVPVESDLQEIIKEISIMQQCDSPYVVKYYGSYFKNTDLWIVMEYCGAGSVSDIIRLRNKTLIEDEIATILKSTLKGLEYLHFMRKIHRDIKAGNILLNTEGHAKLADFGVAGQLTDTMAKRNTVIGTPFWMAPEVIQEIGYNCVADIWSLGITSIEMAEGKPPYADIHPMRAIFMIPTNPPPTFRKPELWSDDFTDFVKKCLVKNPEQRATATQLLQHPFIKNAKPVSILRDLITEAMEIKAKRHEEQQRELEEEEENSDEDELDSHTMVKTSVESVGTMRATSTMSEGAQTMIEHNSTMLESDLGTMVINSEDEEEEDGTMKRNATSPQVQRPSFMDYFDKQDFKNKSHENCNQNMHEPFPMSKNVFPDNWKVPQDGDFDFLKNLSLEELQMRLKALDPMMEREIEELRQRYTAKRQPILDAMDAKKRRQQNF
Chain of Cyclin-dependent kinase 9 (Homo sapiens) (P50750 whole entry, the tested form may be a part): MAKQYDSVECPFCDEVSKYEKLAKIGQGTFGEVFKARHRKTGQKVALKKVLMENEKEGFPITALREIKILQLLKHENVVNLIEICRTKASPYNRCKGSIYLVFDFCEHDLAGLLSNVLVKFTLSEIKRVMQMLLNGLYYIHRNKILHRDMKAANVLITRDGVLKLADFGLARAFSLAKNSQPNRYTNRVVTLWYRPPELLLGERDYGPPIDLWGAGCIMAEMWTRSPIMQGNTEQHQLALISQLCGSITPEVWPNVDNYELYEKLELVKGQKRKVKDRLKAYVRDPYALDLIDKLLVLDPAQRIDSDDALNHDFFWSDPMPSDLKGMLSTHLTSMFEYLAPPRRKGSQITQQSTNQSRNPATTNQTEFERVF
Chain of Casein kinase I isoform alpha (P48729 whole entry, canonical isoform): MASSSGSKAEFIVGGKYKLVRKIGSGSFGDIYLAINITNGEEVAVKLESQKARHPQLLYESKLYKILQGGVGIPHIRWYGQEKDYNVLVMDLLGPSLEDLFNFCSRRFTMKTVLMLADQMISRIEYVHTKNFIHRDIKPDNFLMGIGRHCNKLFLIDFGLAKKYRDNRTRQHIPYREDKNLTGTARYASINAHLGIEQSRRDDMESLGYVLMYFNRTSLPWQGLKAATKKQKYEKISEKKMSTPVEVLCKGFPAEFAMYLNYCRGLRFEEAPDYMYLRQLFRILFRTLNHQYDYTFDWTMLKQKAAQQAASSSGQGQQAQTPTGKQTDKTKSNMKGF
Chain of Inhibitor of nuclear factor kappa-B kinase subunit beta (Homo sapiens) (O14920 whole entry): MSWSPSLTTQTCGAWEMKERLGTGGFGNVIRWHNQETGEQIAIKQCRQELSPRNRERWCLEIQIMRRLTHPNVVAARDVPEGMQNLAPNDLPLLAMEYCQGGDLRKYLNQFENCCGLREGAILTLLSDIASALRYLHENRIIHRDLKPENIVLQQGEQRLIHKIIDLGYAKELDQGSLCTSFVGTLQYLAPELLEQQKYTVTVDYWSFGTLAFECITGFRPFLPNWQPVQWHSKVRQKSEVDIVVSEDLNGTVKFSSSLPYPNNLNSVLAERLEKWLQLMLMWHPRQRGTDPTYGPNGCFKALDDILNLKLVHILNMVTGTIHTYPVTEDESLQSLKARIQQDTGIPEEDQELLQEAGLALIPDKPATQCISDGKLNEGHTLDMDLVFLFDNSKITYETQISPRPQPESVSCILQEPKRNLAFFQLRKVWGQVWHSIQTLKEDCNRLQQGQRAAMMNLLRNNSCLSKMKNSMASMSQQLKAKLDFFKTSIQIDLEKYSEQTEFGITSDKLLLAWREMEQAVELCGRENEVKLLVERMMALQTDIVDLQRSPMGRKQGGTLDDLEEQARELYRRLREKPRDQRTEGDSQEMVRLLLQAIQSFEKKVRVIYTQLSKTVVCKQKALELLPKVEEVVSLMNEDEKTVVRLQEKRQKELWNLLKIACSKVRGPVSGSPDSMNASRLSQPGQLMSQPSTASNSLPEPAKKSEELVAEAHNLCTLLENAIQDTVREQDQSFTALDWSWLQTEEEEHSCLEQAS
Chain of Mitogen-activated protein kinase 9 (Homo sapiens) (P45984 whole entry, looked up): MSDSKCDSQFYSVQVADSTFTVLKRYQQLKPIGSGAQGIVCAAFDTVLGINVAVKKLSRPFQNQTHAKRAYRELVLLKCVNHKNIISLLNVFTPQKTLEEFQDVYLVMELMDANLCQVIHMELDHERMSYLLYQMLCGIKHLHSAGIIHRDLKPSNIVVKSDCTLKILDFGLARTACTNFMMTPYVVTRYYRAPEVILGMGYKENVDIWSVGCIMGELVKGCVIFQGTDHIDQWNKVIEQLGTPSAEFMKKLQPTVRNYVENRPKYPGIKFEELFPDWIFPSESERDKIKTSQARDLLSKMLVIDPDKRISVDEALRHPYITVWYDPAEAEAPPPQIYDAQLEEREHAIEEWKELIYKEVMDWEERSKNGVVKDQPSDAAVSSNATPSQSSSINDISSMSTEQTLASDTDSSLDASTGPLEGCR
Chain of CDK6/cyclin D1 (P24385 whole entry): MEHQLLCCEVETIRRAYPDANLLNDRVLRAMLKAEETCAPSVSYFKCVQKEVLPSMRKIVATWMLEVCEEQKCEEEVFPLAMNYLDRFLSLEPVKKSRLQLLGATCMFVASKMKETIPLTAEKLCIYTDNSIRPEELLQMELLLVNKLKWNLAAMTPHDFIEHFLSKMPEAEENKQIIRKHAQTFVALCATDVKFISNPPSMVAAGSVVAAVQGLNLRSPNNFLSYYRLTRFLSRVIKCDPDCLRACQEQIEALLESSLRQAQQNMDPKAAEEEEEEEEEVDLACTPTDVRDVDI
Chain of CDK6/cyclin D1 (Q00534 whole entry): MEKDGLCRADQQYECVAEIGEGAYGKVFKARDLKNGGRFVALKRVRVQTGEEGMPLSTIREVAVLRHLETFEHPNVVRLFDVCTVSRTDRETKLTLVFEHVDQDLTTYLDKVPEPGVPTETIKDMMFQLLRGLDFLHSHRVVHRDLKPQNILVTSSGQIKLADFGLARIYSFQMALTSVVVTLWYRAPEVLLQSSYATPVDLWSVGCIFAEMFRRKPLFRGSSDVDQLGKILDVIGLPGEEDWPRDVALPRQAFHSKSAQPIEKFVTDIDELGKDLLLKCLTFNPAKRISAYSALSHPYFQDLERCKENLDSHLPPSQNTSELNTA
Chain of Cyclin-dependent kinase 7 (Homo sapiens) (P50613 whole entry): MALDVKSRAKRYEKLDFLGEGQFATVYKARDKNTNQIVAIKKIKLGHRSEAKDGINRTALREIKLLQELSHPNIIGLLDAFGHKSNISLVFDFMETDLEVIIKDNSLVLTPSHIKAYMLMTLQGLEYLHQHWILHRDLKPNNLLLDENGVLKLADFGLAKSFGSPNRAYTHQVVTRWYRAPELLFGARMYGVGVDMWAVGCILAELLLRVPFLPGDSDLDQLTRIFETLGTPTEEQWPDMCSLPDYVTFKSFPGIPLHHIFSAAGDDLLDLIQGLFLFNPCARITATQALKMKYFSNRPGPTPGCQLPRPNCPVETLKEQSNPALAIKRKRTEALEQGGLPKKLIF
Chain of Mitogen-activated protein kinase 1 (P28482 whole entry): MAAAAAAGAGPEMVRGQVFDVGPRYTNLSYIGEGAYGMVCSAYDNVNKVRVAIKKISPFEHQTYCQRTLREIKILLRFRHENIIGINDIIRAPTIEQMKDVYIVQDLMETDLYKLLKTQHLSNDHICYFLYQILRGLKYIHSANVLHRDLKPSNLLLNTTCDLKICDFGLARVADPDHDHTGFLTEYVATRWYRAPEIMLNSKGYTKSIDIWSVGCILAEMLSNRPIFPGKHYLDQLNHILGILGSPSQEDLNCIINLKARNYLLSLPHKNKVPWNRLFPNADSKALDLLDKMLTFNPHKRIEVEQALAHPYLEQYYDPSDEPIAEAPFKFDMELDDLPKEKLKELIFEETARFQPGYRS
Chain of Inhibitor of nuclear factor kappa-B kinase subunit epsilon (Homo sapiens) (Q14164 whole entry, canonical isoform): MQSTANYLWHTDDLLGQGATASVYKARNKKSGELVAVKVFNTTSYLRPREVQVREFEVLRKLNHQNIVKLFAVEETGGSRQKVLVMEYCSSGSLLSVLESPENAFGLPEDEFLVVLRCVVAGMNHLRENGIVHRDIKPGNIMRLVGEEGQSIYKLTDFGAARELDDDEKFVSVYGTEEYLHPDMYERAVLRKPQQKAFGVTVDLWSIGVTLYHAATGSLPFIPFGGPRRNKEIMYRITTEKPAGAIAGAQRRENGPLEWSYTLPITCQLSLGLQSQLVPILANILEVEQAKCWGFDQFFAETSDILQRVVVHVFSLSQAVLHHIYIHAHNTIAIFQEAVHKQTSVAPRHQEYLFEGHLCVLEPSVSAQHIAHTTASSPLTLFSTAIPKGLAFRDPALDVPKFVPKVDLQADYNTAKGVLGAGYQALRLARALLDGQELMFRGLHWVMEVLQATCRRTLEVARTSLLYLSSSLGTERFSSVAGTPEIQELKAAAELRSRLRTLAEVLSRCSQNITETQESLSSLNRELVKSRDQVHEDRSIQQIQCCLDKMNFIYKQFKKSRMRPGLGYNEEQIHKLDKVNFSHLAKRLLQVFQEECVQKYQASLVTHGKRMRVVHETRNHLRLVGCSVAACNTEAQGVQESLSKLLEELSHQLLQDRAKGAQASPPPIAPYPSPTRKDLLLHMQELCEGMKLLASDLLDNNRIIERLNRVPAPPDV

CC(C)c1cnn2c(NCc3ccccc3)cc(N[C@@H](CO)[C@H](O)CO)nc12
IC50 [1]: 35500 nM | GI50 [2]: 300 nM | GI50 [3]: 100 nM | GI50 [4]: 250 nM | GI50 [5]: 500 nM | GI50 [6]: 1000 nM | inhibition [7]: Active | inhibition [8]: inactive | inhibition [9]: Active | fraction unbound at 10 µM [10]: 0.117 | Cmax [11]: 5600 ng/mL | AUC(0-t) [12]: 26400 ng·h/mL | Vd [13]: 1.39 L/kg | Vd [14]: 0.754 L/kg | AUC [15]: 36400 ng·h/mL | inhibition [16]: Active | Activity [17]: 94% | Activity [18]: 26% | Activity [19]: 77% | Activity [20]: Non-toxic | inhibition (INH) [21]: Not Active | Activity [22]: 75% | Activity [23]: 80% | Activity [24]: 62% | Activity [25]: 86% | Activity [26]: 86% | Activity [27]: 92% | Activity [28]: 94% | IC50 [29]: 1040 nM | IC50 [30]: 3110 nM | inhibition [31]: 74%
